Reference: ChEMBL document CHEMBL1781920, “Synthesis and antimicrobial activity of some new 4-hetarylpyrazole and furo[2,3-c]pyrazole derivatives” (2011)
Values after ≈ are worked out from the molar mass of the structure shown.

These compounds were tested on Botrytis fabae (assay: Antifungal activity against Botrytis fabae ATCC 14862 at 1 mg/ml after 48 hrs by agar-diffusion method). Conditions: ATCC 14862, 48 h, read-out: IZ.
Format: functional
In short: (§1)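 Fungi were seeded at 10⁴ CFU/mL onto nutrient agar plates. Filter-paper disks carried compound dissolved in DMF at 1 mg/mL, two disks per plate, in triplicate, with a DMF-only control. After 48 h incubation at 37 °C, the average diameter of the growth-inhibition zone was read in mm.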

Row | Compound | zone of inhibition at 1000 µg/mL [mm]
1 | Cc1nn(-c2ccccc2)c2c1/C(=N/c1nc3ccccc3[nH]1)CO2 | 37
2 | Cc1[nH]n(-c2ccccc2)c(=O)c1C(=O)c1oc2ccccc2c1C | 15
3 | Cc1[nH]n(-c2ccccc2)c(=O)c1C(=O)CN1CCCCC1 | 31
4 | Cc1nn(-c2ccccc2)c2c1/C(=N/c1nnc[nH]1)CO2 | 19

The compounds below were run on Bacillus subtilis (assay: Antibacterial activity against Bacillus subtilis ATCC 6633 after 24 hrs by serial dilution method relative to chloramphenicol). Conditions: not given.
Format: functional

Row | Compound | Activity [%]
5 | Cc1[nH]n(-c2ccccc2)c(=O)c1C(=O)c1oc2ccccc2c1C | 50

These compounds were tested on Botrytis fabae (assay: Antifungal activity against Botrytis fabae ATCC 14862 after 48 hrs by serial dilution method). Conditions: ATCC 14862, 48 h.
Format: functional
In short: (§2)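 MICs were measured by microdilution in Sabouraud liquid medium, for compounds with disk zones >14 mm. DMF stocks were serially diluted twofold across 500–3.125. Sealed plates were incubated at 37 °C for 48 h in a humid chamber. The lowest concentration with no visible turbidity was recorded as the MIC.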

Row | MIC [µg/mL] | Compound
6 | 6.25 (≈ 19 µM) | Cc1nn(-c2ccccc2)c2c1/C(=N/c1nc3ccccc3[nH]1)CO2
7 | 100 (≈ 301 µM) | Cc1[nH]n(-c2ccccc2)c(=O)c1C(=O)c1oc2ccccc2c1C
8 | 12.5 (≈ 41.8 µM) | Cc1[nH]n(-c2ccccc2)c(=O)c1C(=O)CN1CCCCC1
9 | 50 (≈ 178 µM) | Cc1nn(-c2ccccc2)c2c1/C(=N/c1nnc[nH]1)CO2

The compounds below were run on Bacillus subtilis (assay: Antibacterial activity against Bacillus subtilis ATCC 6633 at 1 mg/ml after 24 hrs by agar-diffusion method). Conditions: ATCC 6633, 24 h, read-out: IZ.
Format: functional
In short: (§3)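 Agar disk diffusion on nutrient agar seeded with about 10⁶ CFU/mL of the test bacterium. Filter-paper disks were impregnated with compound in DMF at 1 mg/mL, two disks per plate, in triplicate. DMF alone served as control. Plates were incubated at 37 °C for 24 h, and the mean inhibition-zone diameter was recorded in mm.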

Row | Compound | zone of inhibition at 1000 µg/mL [mm]
10 | Cc1nn(-c2ccccc2)c2c1/C(=N/c1nc3ccccc3[nH]1)CO2 | 44
11 | Cc1[nH]n(-c2ccccc2)c(=O)c1C(=O)c1oc2ccccc2c1C | 37
12 | Cc1[nH]n(-c2ccccc2)c(=O)c1C(=O)CN1CCCCC1 | 43
13 | Cc1nn(-c2ccccc2)c2c1/C(=N/c1nnc[nH]1)CO2 | 38

What follows are compounds tested on Bacillus thuringiensis (assay: Antibacterial activity against Bacillus thuringiensis ATCC 6051 after 24 hrs by serial dilution method relative to chloramphenicol). Conditions: not given.
Format: functional

Row | Compound | Activity [%]
14 | Cc1[nH]n(-c2ccccc2)c(=O)c1C(=O)c1oc2ccccc2c1C | 50

What follows are compounds tested on Bacillus subtilis (assay: Antibacterial activity against Bacillus subtilis ATCC 6633 after 24 hrs by serial dilution method). Conditions: ATCC 6633, 24 h.
Format: functional
In short: (§4)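 Broth microdilution in Mueller–Hinton broth, run only for compounds giving zones >14 mm in the disk test. DMF stocks were diluted twofold from 500 to 3.125, and about 10⁶ CFU/mL bacteria were added per well. Sealed plates were kept at 37 °C for 24 h in a humid chamber. MIC was taken as the lowest concentration without visible turbidity.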

Row | MIC [µg/mL] | Compound
15 | 3.12 (≈ 9.49 µM) | Cc1nn(-c2ccccc2)c2c1/C(=N/c1nc3ccccc3[nH]1)CO2
16 | 6.25 (≈ 18.8 µM) | Cc1[nH]n(-c2ccccc2)c(=O)c1C(=O)c1oc2ccccc2c1C
17 | 3.12 (≈ 10.4 µM) | Cc1[nH]n(-c2ccccc2)c(=O)c1C(=O)CN1CCCCC1
18 | 6.25 (≈ 22.3 µM) | Cc1nn(-c2ccccc2)c2c1/C(=N/c1nnc[nH]1)CO2

Each compound was assayed on Bacillus thuringiensis (assay: Antibacterial activity against Bacillus thuringiensis ATCC 6051 after 24 hrs by serial dilution method). Conditions: ATCC 6051, 24 h.
Format: functional
In short: as §4

Row | MIC [µg/mL] | Compound
19 | 6.25 (≈ 19 µM) | Cc1nn(-c2ccccc2)c2c1/C(=N/c1nc3ccccc3[nH]1)CO2
20 | 6.25 (≈ 18.8 µM) | Cc1[nH]n(-c2ccccc2)c(=O)c1C(=O)c1oc2ccccc2c1C
21 | 6.25 (≈ 20.9 µM) | Cc1[nH]n(-c2ccccc2)c(=O)c1C(=O)CN1CCCCC1
22 | 6.25 (≈ 22.3 µM) | Cc1nn(-c2ccccc2)c2c1/C(=N/c1nnc[nH]1)CO2

What follows are compounds tested on Escherichia coli (assay: Antibacterial activity against Escherichia coli ATCC 14169 at 1 mg/ml after 24 hrs by agar-diffusion method). Conditions: ATCC 14169, 24 h, read-out: IZ.
Format: functional
In short: as §3

Row | Compound | zone of inhibition at 1000 µg/mL [mm]
23 | Cc1nn(-c2ccccc2)c2c1/C(=N/c1nc3ccccc3[nH]1)CO2 | 19
24 | Cc1[nH]n(-c2ccccc2)c(=O)c1C(=O)c1oc2ccccc2c1C | 27
25 | Cc1[nH]n(-c2ccccc2)c(=O)c1C(=O)CN1CCCCC1 | 19
26 | Cc1nn(-c2ccccc2)c2c1/C(=N/c1nnc[nH]1)CO2 | 15

These compounds were tested on Pseudomonas aeruginosa (assay: Antibacterial activity against Pseudomonas aeruginosa ATCC 27853 at 1 mg/ml after 24 hrs by agar-diffusion method). Conditions: ATCC 27853, 24 h, read-out: IZ.
Format: functional
In short: as §3

Row | Compound | zone of inhibition at 1000 µg/mL [mm]
27 | Cc1nn(-c2ccccc2)c2c1/C(=N/c1nc3ccccc3[nH]1)CO2 | 20
28 | Cc1[nH]n(-c2ccccc2)c(=O)c1C(=O)c1oc2ccccc2c1C | 19
29 | Cc1[nH]n(-c2ccccc2)c(=O)c1C(=O)CN1CCCCC1 | 16
30 | Cc1nn(-c2ccccc2)c2c1/C(=N/c1nnc[nH]1)CO2 | 16

Each compound was assayed on Escherichia coli (assay: Antibacterial activity against Escherichia coli ATCC 14169 after 24 hrs by serial dilution method). Conditions: ATCC 14169, 24 h.
Format: functional
In short: as §4

Row | MIC [µg/mL] | Compound
31 | 50 (≈ 152 µM) | Cc1nn(-c2ccccc2)c2c1/C(=N/c1nc3ccccc3[nH]1)CO2
32 | 25 (≈ 75.2 µM) | Cc1[nH]n(-c2ccccc2)c(=O)c1C(=O)c1oc2ccccc2c1C
33 | 50 (≈ 167 µM) | Cc1[nH]n(-c2ccccc2)c(=O)c1C(=O)CN1CCCCC1
34 | 100 (≈ 357 µM) | Cc1nn(-c2ccccc2)c2c1/C(=N/c1nnc[nH]1)CO2

What follows are compounds tested on Fusarium oxysporum (assay: Antifungal activity against Fusarium oxysporum ATCC 16417 after 48 hrs by serial dilution method). Conditions: ATCC 16417, 48 h.
Format: functional
In short: as §2

Row | MIC [µg/mL] | Compound
35 | 6.25 (≈ 19 µM) | Cc1nn(-c2ccccc2)c2c1/C(=N/c1nc3ccccc3[nH]1)CO2
36 | 100 (≈ 301 µM) | Cc1[nH]n(-c2ccccc2)c(=O)c1C(=O)c1oc2ccccc2c1C
37 | 100 (≈ 334 µM) | Cc1[nH]n(-c2ccccc2)c(=O)c1C(=O)CN1CCCCC1
38 | 100 (≈ 357 µM) | Cc1nn(-c2ccccc2)c2c1/C(=N/c1nnc[nH]1)CO2

What follows are compounds tested on Fusarium oxysporum (assay: Antifungal activity against Fusarium oxysporum ATCC 16417 at 1 mg/ml after 48 hrs by agar-diffusion method). Conditions: ATCC 16417, 48 h, read-out: IZ.
Format: functional
In short: as §1

Row | Compound | zone of inhibition at 1000 µg/mL [mm]
39 | Cc1nn(-c2ccccc2)c2c1/C(=N/c1nc3ccccc3[nH]1)CO2 | 14
40 | Cc1[nH]n(-c2ccccc2)c(=O)c1C(=O)c1oc2ccccc2c1C | 15
41 | Cc1[nH]n(-c2ccccc2)c(=O)c1C(=O)CN1CCCCC1 | 14
42 | Cc1nn(-c2ccccc2)c2c1/C(=N/c1nnc[nH]1)CO2 | 15

The compounds below were run on Bacillus thuringiensis (assay: Antibacterial activity against Bacillus thuringiensis ATCC 6051 at 1 mg/ml after 24 hrs by agar-diffusion method). Conditions: ATCC 6051, 24 h, read-out: IZ.
Format: functional
In short: as §3

Row | Compound | zone of inhibition at 1000 µg/mL [mm]
43 | Cc1nn(-c2ccccc2)c2c1/C(=N/c1nc3ccccc3[nH]1)CO2 | 37
44 | Cc1[nH]n(-c2ccccc2)c(=O)c1C(=O)c1oc2ccccc2c1C | 37
45 | Cc1[nH]n(-c2ccccc2)c(=O)c1C(=O)CN1CCCCC1 | 38
46 | Cc1nn(-c2ccccc2)c2c1/C(=N/c1nnc[nH]1)CO2 | 38

Each compound was assayed on Pseudomonas aeruginosa (assay: Antibacterial activity against Pseudomonas aeruginosa ATCC 27853 after 24 hrs by serial dilution method). Conditions: ATCC 27853, 24 h.
Format: functional
In short: as §4

Row | MIC [µg/mL] | Compound
47 | 50 (≈ 152 µM) | Cc1nn(-c2ccccc2)c2c1/C(=N/c1nc3ccccc3[nH]1)CO2
48 | 50 (≈ 150 µM) | Cc1[nH]n(-c2ccccc2)c(=O)c1C(=O)c1oc2ccccc2c1C
49 | 100 (≈ 334 µM) | Cc1[nH]n(-c2ccccc2)c(=O)c1C(=O)CN1CCCCC1
50 | 100 (≈ 357 µM) | Cc1nn(-c2ccccc2)c2c1/C(=N/c1nnc[nH]1)CO2
